# MMP-13 inhibitor – MMP13 (human) collagenase inhibition; P45452; MMP-13 fTHP FRET cleavage, Mca fluorescence; inhibition, % at 4 µM; 65,000 compounds, 0.07% hits; AID 570;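 active = inhibition above the mean of compound-free control plate wells plus 3 SD, cut at about 14% in these data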;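 note: 0% = DMSO wells and 100% = wells with reference MMP-13 inhibitor after basal subtraction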
# RORa activator – activates the human nuclear receptor RORA. activation, % at 10 µM. 65,000 compounds, 1.5% hits. P35398. CHO-K1 Gal4-RORA LBD luciferase reporter, luminescence; percent increase over mock-subtracted basal signal. AID 560;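 active = activation above the mean of all tested compounds plus 3 SD, cut at about 49% in these data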;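 note: 0% = DMSO-treated RORA cells and 100% = added signal equal to DMSO minus mock-transfected cells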
# Target sequence (P35398 whole entry, looked up, the tested form may be a part): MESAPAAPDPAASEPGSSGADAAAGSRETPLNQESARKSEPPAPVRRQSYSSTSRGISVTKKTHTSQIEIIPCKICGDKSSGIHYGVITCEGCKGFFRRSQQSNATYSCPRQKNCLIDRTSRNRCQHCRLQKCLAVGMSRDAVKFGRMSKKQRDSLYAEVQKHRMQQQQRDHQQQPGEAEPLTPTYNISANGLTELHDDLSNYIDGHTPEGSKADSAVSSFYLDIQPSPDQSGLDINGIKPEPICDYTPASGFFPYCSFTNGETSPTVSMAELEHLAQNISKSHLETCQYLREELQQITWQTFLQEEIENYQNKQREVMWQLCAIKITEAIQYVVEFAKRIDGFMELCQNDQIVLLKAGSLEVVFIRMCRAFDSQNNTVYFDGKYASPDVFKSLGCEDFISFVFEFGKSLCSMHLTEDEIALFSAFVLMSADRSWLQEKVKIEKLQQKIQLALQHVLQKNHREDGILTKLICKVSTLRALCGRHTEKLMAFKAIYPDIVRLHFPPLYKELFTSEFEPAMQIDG
# HePTP inhibitor – inhibitors of human HePTP phosphatase | AID 521 | 110,000 compounds, 0.64% hits | recombinant HePTP phosphatase activity, OD absorbance | P35236 | inhibition, % at 20 µM; in the data active = inhibition above about 50%;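 note: plate controls were vehicle for no effect and reference inhibitor for full effect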
# Ec RNAP inh – blocks E. coli RNA polymerase transcription. fluorescence transcription assay. 62,000 compounds, 0.2% hits. P0A8V2. inhibition, %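 (tested at 10 µM)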; in the data active = inhibition above about 20%;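 note: 0% = enzyme without compound and 100% = no enzyme blank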
# AP ELISA ortho – orthogonal test for alternative complement pathway inhibitors; Human serum alternative complement pathway, LPS-coated ELISA, C3 deposition; tested in compound mixtures; inhibition, % at 5 µM; 62,000 compounds, 0.08% hits; AID 1235;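 active = inhibition above 30% in each of the two pooled mixtures holding the compound, so the lower value exceeds 30%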;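 note: 0% = serum in Mg-EGTA without compound and 100% = EDTA serum blank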
#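 Test system: human serum alternative complement pathway, C3 deposition on LPS-coated wells; also added: Plate-bound LPS; doses: 5 µM per compound in ten-compound mixtures; schedule: 1 h at 37 °C; detection: Anti-C3 ELISA, OD 450 nm; evaluation: percent inhibition of C3 deposition onto LPS; repeats: two pool placements per compound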
# SF-1 act – activates the human nuclear receptor SF-1; activation, % at 10 µM; 65,000 compounds, 1.9% hits; CHO-K1 Gal4-SF-1 LBD luciferase reporter; % increase over DMSO SF-1-specific signal;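 active = activation above the mean activation of all tested compounds plus 3 SD, cut at about 50% in these data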
#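 Test system: CHO-K1 cells with Gal4–hSF-1 LBD chimera plus Gal4-driven luciferase; Input: 4,000 cells/well; Compound: 10 µM only; Times: 20 h compound treatment, 37 °C; Measured by: steady-glow luciferase luminescence, read after 15 min reagent incubation; Measure: percent activation versus DMSO; Control set: DMSO and mock-transfected background; Replicates: one test per compound.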
# * marks the source's active call; other numbers are inactive results; i = inactive; . = no result given. Shown are actives, neighbours in structure and some others; about 2.4% of the full set was active somewhere.
SMILES,MMP-13 inhibitor,RORa activator,HePTP inhibitor,Ec RNAP inh,AP ELISA ortho,SF-1 act
O=C(c1ccc(-c2ccccc2)cc1)N1CCN(C(=O)c2cccs2)CC1,.,.,3,.,.,.
C#CCOc1nc(N(c2ccccc2)c2ccccc2)nc(-n2c(C)nc3ccccc32)n1,.,.,1,.,.,.
O=C(NCc1ccco1)c1ccc2ccccc2c1,8,68*,11,8,10,48
COc1ccc(Cc2nnc(NC(=O)C3CCCO3)s2)cc1 (configuration not stated),4,3,-2,6,1,-2
CCOc1ccccc1C(=O)Nc1cccc(C(C)=O)c1,.,.,-1,.,.,.
O=C1NC(c2cccs2)Nc2sc3c(c21)CCCC3 (configuration not stated),-5,21,10,4,4,70*
CC(C)c1ccc(NC(=O)c2cccnc2)cc1,3,69*,3,-1,13,34
CCOC(=O)N1CCN(S(=O)(=O)c2ccc(C(=O)Nc3sc4c(c3C#N)CCC4)cc2)CC1,1,-3,0,9,10,74*
O=C(CSc1nnc(-c2ccccc2)n1-c1ccccc1)N/N=C/C=C/c1ccccc1,.,.,1,.,.,.
O=C1SC(Nc2ccccc2)C(=O)N1c1ccc(Br)cc1 (configuration not stated),.,.,5,.,.,.
CCOc1cc(C(=O)Nc2sc(C)c(C)c2C(=O)OC)cc(OCC)c1OCC,.,.,7,.,.,.
CC(=O)c1sc(NC(=O)c2cccc([N+](=O)[O-])c2)nc1C,.,.,-16,.,.,.
CCn1c(N)nc2ccccc21,1,10,1,2,-1,19
CN(C)C(=O)c1ccc(COc2ccccc2Br)o1,-1,41,8,14,1,49
CCOc1ccc(N2C(=O)NC(=O)/C(=C\c3ccc(-c4ccccc4C(=O)O)o3)C2=O)cc1,.,.,14,.,.,.
Cc1c(-c2nc(N)nc(Nc3ccccc3F)n2)oc2ccccc12,-2,108*,4,13,8,73*
O=[N+]([O-])c1ccc(CSc2nnc(-c3ccccc3)c(-c3ccccc3)n2)cc1,.,.,0,.,.,.
COC(=O)c1c(NC(=O)c2ccc(C)o2)sc2c1CCCCC2,-23,34,-2,-3,-5,52*
COc1ccc(-c2cn3ccccc3n2)cc1OC,-178,49*,6,6,-7,30
O=C(Nc1nc2ccccc2s1)c1ccncc1,.,.,-3,.,.,.
O=C(Nc1ccc(F)cc1)Nc1ccc(I)cc1,.,.,-5,.,.,.
CC(C)Oc1ccc(NC(=O)Oc2ccccc2)cc1,1,39,5,5,9,52*
CC(C)(C)C1(C)OC(O)(C(F)(F)C(F)F)CC1=O (configuration not stated),.,.,104*,.,.,.
CCc1ccc(C(=O)NCc2cccs2)s1,4,10,-3,7,-3,70*
CCCC(=O)Nc1ccc(NC(=O)c2cc([N+](=O)[O-])ccc2Br)cc1,.,.,4,.,.,.
SMILES,MMP-13 inhibitor,RORa activator,HePTP inhibitor,Ec RNAP inh,AP ELISA ortho,SF-1 act
CCOc1cc(N2CCOCC2)c(OCC)cc1NS(=O)(=O)c1ccc(Cl)s1,1,79*,6,5,18,19
O=C(COC(=O)C1CC1)c1c[nH]c2ccccc12,-1,106*,-5,2,-1,37
c1ccc2cc(OCCCCn3ccnc3)ccc2c1,.,.,8,.,.,.
COc1ccc(N2C(=O)/C(=C\c3ccc4c(c3)OCO4)SC2=S)cc1,.,.,5,.,.,.
O=C(NCc1cccs1)c1ccc(Cl)s1,-2,-4,13,9,11,9
COC(=O)c1cccc(C(=O)Nc2ccc(C)cc2)n1,4,23,6,4,-1,50*
Cc1ccc(NC(=O)CC2Nc3ccccc3NC2=O)cc1Cl (configuration not stated),-26,-1,-6,4,6,0
CCn1c(Cn2nnc(-c3ccccc3)n2)nnc1SCC(=O)Nc1ccc(C(C)=O)cc1,0,60*,5,9,-10,-2
CCc1ccc(NC(=O)COc2ccc(C)cc2)cc1,.,.,-12,.,.,.
Cn1c(-c2ccc(Br)o2)nc2cc(Br)ccc21,6,39,10,-2,12,89*
Cc1ccc(C2=N/C(=C/N3CCOCC3)C(=O)O2)cc1,1,34,10,9,-2,55*
CCc1ccccc1NC(=O)c1cnc2n(c1=O)CCS2,2,18,19,4,2,18
COc1cccc(OC)c1C(=O)NCC1CCCO1 (configuration not stated),.,.,-18,.,.,.
CCOC(=O)c1c(-c2ccc(Cl)cc2)csc1NC(=O)COc1ccccc1OC,.,.,-11,.,.,.
O=C(O)C1CC(O)CN1C(=O)Oc1ccccc1 (configuration not stated),.,.,105*,.,.,.
COc1ccc(C(NC(=O)Cc2ccccc2)c2ccc(OC)cc2)cc1,.,.,4,.,.,.
O=c1[nH]c(=S)n(-c2ccc(Br)cc2)c(O)c1/C=C1\C=Nc2ccccc21,.,.,-23,.,.,.
O=C(CN1C(=O)CCC1=O)Nc1nc(-c2nc3ccccc3s2)cs1,-23,87*,5,7,14,106*
COc1ccc(/C=C2\SC(=Nc3ccc(C)cc3)N(c3ccc(C)cc3)C2=O)cc1C(=O)O,.,.,-6,.,.,.
CC(=O)n1ccc(C(=O)Nc2ccc(Cl)c(Cl)c2)n1,.,.,7,.,.,.
Cc1nc2cc(Nc3nnc(-c4ccc(Cl)cc4)c4ccccc34)ccc2n1C,.,.,2,.,.,.
CCOc1ccc(-n2nc3ccc(NC(=O)/C=C/c4ccco4)cc3n2)cc1,.,.,-6,.,.,.
O=C1CCCC(O)=C1C=Nc1ccc(O)cc1,2,-4,-10,-9,-16,56*
CCCc1cc(C(=O)NCc2ccc(OC)cc2)no1,2,49*,4,9,17,29
OCCOCCNc1ncnc2c1cnn2-c1ccc(Cl)cc1,-22,7,2,5,.,64*
SMILES,MMP-13 inhibitor,RORa activator,HePTP inhibitor,Ec RNAP inh,AP ELISA ortho,SF-1 act
CCc1cc(=O)oc2cc(OCc3ccc(C)cc3)ccc12,.,.,-1,.,.,.
COc1ccc(-n2nc3cc(C)c(NC(=O)c4cccc(Br)c4)cc3n2)cc1,.,.,2,.,.,.
OCCn1c(-c2ccc3c(c2)OCO3)csc1=Nc1ccccc1,2,46,12,9,11,51*
CC(C)C(=O)Nc1ccc(NC(=O)c2ccccn2)cn1,0,51*,2,10,3,41
COc1cc([N+](=O)[O-])cc(/C=C2/C(=O)NC(=O)N(c3cccc(C)c3)C2=O)c1O,.,.,-23,.,.,.
O=C(CSc1ccccn1)c1ccc2c(c1)OCO2,2,9,4,6,14,61*
CCC(=O)Nc1nc2c(OC)ccc(OC)c2s1,-4,-1,-8,2,5,-19
CN(C)/C=C/C=C/C(=O)c1ccc(/C=C/C=C/N(C)C)o1,.,.,103*,.,.,.
COc1ccc(S(=O)(=O)N2CCN(Cc3ccccc3)CC2)cc1,5,-3,-3,9,8,-4
COc1ccc(C(=O)/C=C/Nc2cccc(C)n2)cc1OC,-18,13,2,12,7,88*

# Screens: PubChem BioAssay, several laboratories
